Only some compounds are listed: those with a hit (about 1.7% of all), similar ones and a draw of the others.
Runt-CBFb FRET = inhibitors of RUNX1 Runt–CBFb binding, primary screen, biochemical, FRET, Cerulean-Runt, Venus-CBFb, uHTS; Runt-related transcription factor 1 (Homo sapiens) + Core-binding factor subunit beta …; inhibition, % at 20 µM; Cerulean-Runt/Venus-CBFb FRET ratio 530/480, 1 h; 220,000 tested, 0.46% active;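 active means inhibition over about 50% at 20 µM in the single-dose screen, limit read from the data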
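test system = Cerulean-Runt domain fusion protein, energy donor | probe or stimulus = Venus-CBFb binding partner, 100 nM | incubation = two 1 h room-temperature incubations shielded from light | detection = fluorescence energy transfer, 422 nm excitation, 530/480 nm emission | measure = loss of energy transfer signal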
Vif imaging = HIV Vif self-association inhibitors, primary screen, imaging, HEK293T, single point. HEK293T cells, Vif self-association by quenched fluorescence, 24 h. 340,000 tested, 0.35% active. inhibition, % at 7.49 µM; in the data active means inhibition above about 50%, passing the limit was not always enough; inconclusive means no clear call, values can overlap the other calls; inactive means below about 31%
Runt-SMMHC FRET = inhibitors of RUNX1 Runt–CBFb-SMMHC binding, primary screen, biochemical, FRET, Cerulean-Runt, Venus-CBFb-SMMHC, uHTS | Runt-related transcription factor 1 (Homo sapiens) + Core-binding factor subunit beta … | Cerulean-Runt/Venus-CBFb-SMMHC FRET ratio 530/480, 1 h | inhibition, % at 20 µM | 220,000 tested, 0.74% active;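 active means mean inhibition across duplicate retests at 20 µM reaching about 50%, limit read from the data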;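 further: inhibitors lower the FRET ratio by blocking Runt binding to CBFb-SMMHC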
Rce1 inhib = yeast Rce1p protease inhibitors, primary screen, biochemical, fluorescence, cell-free homogeneous. AID 2563, 2010. CAAX prenyl protease 2 (Saccharomyces cerevisiae (strain ATCC 204508 / S288c)), Q03530. 290,000 tested, 0.27% active. calls only. yeast membranes, quenched prenylated peptide cleavage fluorescence;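 active means fall in fluorescence gain of 50% or more versus controls, with final raw signal at or below 3038400; inconclusive means same 50% fall but final raw signal above 3038400; inactive means fall in fluorescence gain under 50%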
RanGTP-Impb inh = inhibitors of RanGTP-importin-beta interaction, primary screen, biochemical, FRET, CFP-Ran, YFP-importin-beta, homogeneous | AID 2216, 2009 | cell-free CFP-Ran/YFP-importin-beta FRET ratio | Ran GTPase (GTP-bound) - importin-beta complex | inhibition, % (test concentration not listed) | 300,000 tested, 1.1% active;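 active means more than half of the replicate wells show a fall in the fluorescence ratio signal beyond about 16%, limit read from the data, passing the limit was not always enough; inconclusive means exactly half of the replicate wells pass the set limit; inactive means fewer than half of replicates pass the limit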
Large screens that a line does not name were inactive.

COc1ccc(-c2cc(C(F)(F)F)c(C#N)c(=O)[nH]2)cc1	Runt-SMMHC FRET 105.0, RanGTP-Impb inh 49.4
O=[N+]([O-])c1ccc(C=NN2CCCCCC2)cc1	none (no result: Runt-CBFb FRET, Runt-SMMHC FRET, Rce1 inhib, RanGTP-Impb inh)
N#Cc1ccsc1NC(=O)C1CCN(S(=O)(=O)c2cccs2)CC1	none (no result: Runt-CBFb FRET, Runt-SMMHC FRET)
C=C1CCN([C@H](C(=O)OCc2cccc(C)c2)C(C)C)S(=O)(=O)c2ccccc21	none (no result: Vif imaging)
N#Cc1c(NC(=S)NC(=O)c2ccccc2)sc2c1CCC2	none
OC(c1ccco1)c1nc(-c2ccc(F)c(Cl)c2)cs1 (stereo unspecified)	none (no result: Runt-CBFb FRET, Runt-SMMHC FRET, Rce1 inhib, RanGTP-Impb inh)
CCCCn1nc(C(=O)Oc2ccc3c(C)cc(=O)oc3c2)c2ccccc2c1=O	Runt-SMMHC FRET 57.8
Cc1cccc(NS(=O)(=O)c2ccc(C)c(C(=O)OCC(=O)Nc3cc(C)on3)c2)c1	Rce1 inhib active
COc1ccccc1C1CN(c2ccccc2)N=C1c1cccs1 (stereo unspecified)	Runt-SMMHC FRET 59.4 (no result: Vif imaging)
CC1(C)CC(=O)C2=C(C1)N(CCN1CCOCC1)C1=C(C(=O)CC(C)(C)C1)C2c1cccc(F)c1	Runt-CBFb FRET 63, Runt-SMMHC FRET 78, RanGTP-Impb inh 130
Clc1ccc(-c2csc(NNC3=NCCCCC3)n2)cc1	none
N#CCSc1nc2ccccc2c2nc3ccccc3n12	none
NC(=O)N1N=C2/C(=C/c3ccccc3)CCCC2C1c1ccccc1 (stereo unspecified)	Rce1 inhib active (no result: Runt-CBFb FRET, Runt-SMMHC FRET)
CCOC(=O)c1cc(-c2ccccc2)nc2nc(N(CC)CC)sc12	RanGTP-Impb inh 45 (no result: Runt-CBFb FRET, Runt-SMMHC FRET)
Cc1cc(SCc2ccc(Cl)c(Cl)c2)nc(=O)[nH]1	none (no result: Runt-CBFb FRET, Runt-SMMHC FRET)
CCCCCOc1ccc(Br)cc1/C(C)=N/NC1=NCCN1	Vif imaging 75
O=C1C2C3C=CC(C4CC34)C2C(=O)N1/N=C/c1c[nH]c2ccccc12 (stereo unspecified)	Vif imaging 91
CC1(C)CC(=O)C2=C(C1)N(CCN1CCOCC1)C1=C(C(=O)CC(C)(C)C1)C2c1ccc(Cl)cc1	Runt-CBFb FRET 77, Runt-SMMHC FRET 88, RanGTP-Impb inh 127
Fc1cccc(NC(=S)NNc2ccccc2)c1	none (no result: Runt-CBFb FRET, Runt-SMMHC FRET)
O=C(NCCN1CCNCC1)c1ccccc1O	Vif imaging 61.7 (no result: Runt-CBFb FRET, Runt-SMMHC FRET)
O=Cc1cn(-c2ccccc2)nc1-c1cc2cc(O)ccc2oc1=O	Runt-CBFb FRET 93.7, Runt-SMMHC FRET 57.2, RanGTP-Impb inh 39.8
CCOC(=O)/C(C#N)=C1\Nc2ccccc2N=C1N(CC(C)C)CC(C)C	RanGTP-Impb inh 30.2 (no result: Vif imaging)
COc1ccc(N=Nc2c(C)[nH]c3ccccc23)cc1	none (no result: Runt-CBFb FRET, Runt-SMMHC FRET)
CCC1(CC)NC(=O)N(CC(=O)Nc2ccc(C)cc2C)C1=O	none (no result: Runt-CBFb FRET, Runt-SMMHC FRET, Rce1 inhib, RanGTP-Impb inh)
Cc1ccc(S(=O)(=O)C(C#N)c2nc3ccccc3nc2N2CCN(C)CC2)cc1C (stereo unspecified)	RanGTP-Impb inh 93.5
Nc1c(N(CCC2=CCCCC2)C(=O)Cc2ccccc2F)c(=O)[nH]c(=O)n1Cc1ccccc1	none (no result: Runt-CBFb FRET, Runt-SMMHC FRET, Rce1 inhib, RanGTP-Impb inh)
CCN1CCN(Cc2c(O)ccc3c(=O)c(-c4ccccc4OC)coc23)CC1	Rce1 inhib active
CCOP(=O)(c1ccc(N(C)C)cc1)C(O)c1ccc(OC)cc1 (stereo unspecified)	none (no result: Runt-CBFb FRET, Runt-SMMHC FRET)
CSc1ccccc1C(=O)Nc1ccc2c(c1)CCC2	none (no result: Runt-CBFb FRET, Runt-SMMHC FRET)
CC1(C)Cc2nc3nc(SCC(=O)Nc4ccccc4)nc(N)c3cc2CO1	none
O=C(O)c1ccc(N/N=C/c2cn(Cc3ccccc3F)c3ccccc23)cc1	Rce1 inhib active
O=C(Nc1ccc2c(c1)CCC2)c1ccccc1Br	Rce1 inhib active (no result: Vif imaging)
O=C(Nc1cccc(-c2cn3cccnc3n2)c1)c1ccc(Br)o1	Vif imaging 81
c1csc(-c2nnsc2-c2nc3ccccc3[nH]2)c1	none
CC(C)N1CCc2c(sc(NC(=O)C3CCCCC3)c2C(N)=O)C1	RanGTP-Impb inh 133.7 (no result: Runt-CBFb FRET, Runt-SMMHC FRET)

Screening results (PubChem BioAssay)
